High-throughput results (PubChem)
An excerpt weighted towards active compounds, which were near 1.6% of everything screened.
sdo1 growth – restores growth of sdo1-depleted yeast; S. cerevisiae sdo1-depleted JHY4D growth rescue, OD600 30 h; stronger effect = higher value; pdr5 snq2 efflux-pump mutant strain; z-score at 10 µM; 140,000 compounds, 0.21% hits; AID 817;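 active = z-score above 3 at both the 24 hr and the 30 hr optical density reads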;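 note: z-score against mean and SD of all compound wells on the same plate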
NCF1 inh – inhibitors of human p47phox binding; P14598; p47phox/p22phox peptide binding, fluorescence polarization, 2 h; inhibition, % at 24.7 µM; 220,000 compounds, 0.53% hits;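 active = inhibition above about 30%, limit read from the data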;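 note: 0% = p47phox with labelled peptide and 100% = labelled peptide alone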
Target sequence (P14598 whole entry, looked up): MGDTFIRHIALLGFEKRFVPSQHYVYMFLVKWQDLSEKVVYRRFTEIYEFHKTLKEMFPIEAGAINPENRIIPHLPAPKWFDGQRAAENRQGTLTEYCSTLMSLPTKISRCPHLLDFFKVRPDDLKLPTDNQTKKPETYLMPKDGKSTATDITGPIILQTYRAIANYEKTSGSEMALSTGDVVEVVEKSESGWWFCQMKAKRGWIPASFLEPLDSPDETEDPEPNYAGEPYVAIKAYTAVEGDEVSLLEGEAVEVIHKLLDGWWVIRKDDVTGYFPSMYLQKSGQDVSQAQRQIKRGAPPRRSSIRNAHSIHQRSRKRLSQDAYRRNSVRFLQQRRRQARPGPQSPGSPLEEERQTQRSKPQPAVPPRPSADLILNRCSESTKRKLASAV
Tb hexokinase – T. brucei hexokinase 1 inhibition; 220,000 compounds, 0.11% hits; AID 1430; inhibition, % at 10 µM; recombinant TbHK1, G6PDH-coupled NADH A340;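 active = inhibition of 50% or more in the single-dose primary screen; inactive = inhibition below 50%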
RBBP9 inh – blocks human serine hydrolase RBBP9; O75884; recombinant RBBP9, FP-Rh probe fluorescence polarization; inhibition, % at 7.94 µM; 220,000 compounds, 0.2% hits;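 active = inhibition above the campaign mean of all tested compounds plus 3 SD, cut at about 14% in these data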;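 note: plate controls were DMSO wells with RBBP9 for no effect and wells lacking RBBP9 protein for full effect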
Target sequence (O75884 whole entry, looked up): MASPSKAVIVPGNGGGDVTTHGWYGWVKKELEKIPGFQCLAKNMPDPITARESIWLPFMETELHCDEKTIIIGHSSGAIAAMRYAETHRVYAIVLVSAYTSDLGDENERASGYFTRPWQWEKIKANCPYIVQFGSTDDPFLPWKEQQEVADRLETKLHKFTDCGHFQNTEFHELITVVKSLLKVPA
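Test system – recombinant human RBBP9 · Input – RBBP9 2.5 µM in dispensing solution, pre-mixing · Medium – Tris buffer pH 8.0, NaCl, Pluronic · Schedule – preincubation 30 min plus labeling 45 min at 25 °C · Measured by – fluorescence polarization · Measure – % inhibition · Controls – DMSO and no-protein wells · Replicates – one well per compound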
Yeast lifespan up – extends the lifespan of yeast; S. cerevisiae growth with nicotinamide, OD615; deaD strain in restrictive glucose medium; inhibition of the nicotinamide effect, % at 10 µM; 130,000 compounds, 0.68% hits;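 active = inhibition above a set limit, placed 3 SD over the median of all compounds, cut at about 26% in these data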;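 note: 0% = nicotinamide-treated wells and 100% = cells grown without nicotinamide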
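Assay system: engineered S. cerevisiae DeaD replicative-lifespan strain, galactose-grown log-phase cells; Buffer or medium: CSMM-D glucose medium, restrictive; Probe or stimulus: nicotinamide 1.5 mM; Compound: single dose 10 µM compound, 0.25% DMSO; Schedule: 4 h preincubation then 48 h treatment at 30 °C; Technique: OD615 measurement.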
BB579 growth dn – reduces growth of yeast BB579 in restrictive medium. inhibition, % at 10 µM. AID 804. S. cerevisiae BB579 growth, OD615, 48 h. 140,000 compounds, 0.51% hits;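 active = inhibition above a set limit, 3 SD over the mean compound inhibition, cut at about 44% in these data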
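System: Saccharomyces cerevisiae DeaD strain BB579, replicative lifespan model yeast. Buffer or medium: restrictive glucose-based CSMM-D medium. Doses: one dose, 10 µM compound with 0.25% DMSO. Timing: 4 h preincubation and 48 h exposure at 30 °C. Detection: turbidity as optical density at 615 nm. Benchmarks: amphotericin B 10 µg/mL, positive.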
The depositor's hits bear a star; . = no result shown.

SMILES	sdo1 growth	NCF1 inh	Tb hexokinase	RBBP9 inh	Yeast lifespan up	BB579 growth dn
CCOC(=O)C1=C(C)OC(N)=C(C#N)C1c1cc(C)sc1C (stereo not drawn)	0.56	-12	-10	-3	-23	-28
NC(=O)C1CCN(C2CC(=O)N(c3ccc(F)c(Cl)c3)C2=O)CC1 (stereo not drawn)	-0.02	1	4	-2	2	-33
Cc1sc(NC(=O)/C=C/c2ccco2)c(C(=O)O)c1C	.	-8	-20	-1	.	.
Fc1c(F)c(F)c(/C=N/NC(=S)Nc2cccnc2)c(F)c1F	.	-5	-5	0	.	.
CC(=O)c1c(O)cc(C)n(Nc2nc(C)cc(C)n2)c1=O	0.07	-3	-1	-7	32*	-18
O=C(CNS(=O)(=O)c1ccccc1)Nc1cccc([N+](=O)[O-])c1	.	-1	-2	-4	.	.
COC(=O)N/N=C/c1cn(Cc2ccccc2F)c2ccccc12	.	-6	-8	-1	.	.
CCN1CCN(c2ccc(N=Cc3ccccc3O)cc2)CC1	.	0	-13	-5	.	.
O=c1[nH][nH]c(=O)n1-c1ccccc1	.	-11	-4	5	.	.
CCOC(=O)C1=CN(CC2CCCO2)C=C(C(=O)OCC)C1c1ccccc1C(F)(F)F (stereo not drawn)	.	-1	3	-3	.	.
CCOc1cc(CNCCc2ccc(S(N)(=O)=O)cc2)cc(Cl)c1OCc1ccccc1	-2.2	79*	6	-4	-23	-56
NC(N)=N/N=C/c1ccc(OCc2ccccc2)cc1	-1.5	-17	3	9	-29	-13
C=CCn1cnc2c(c1=O)c1nc3ccccc3nc1n2/N=C/c1cc(OC)c(OC)c(OC)c1	-0.59	-17	-15	-7	-24	58*
Cc1ccc(C(c2nnnn2CS(=O)(=O)c2ccc(C)cc2)N2CCCC2)cc1 (stereo not drawn)	.	39*	-10	9	.	.
Cc1nn(-c2ccccc2)c(C)c1NC(=O)Cc1cccs1	0.7	2	3	-1	2	-9
N#Cc1ccc(-c2ccc(OCC(=O)NCCc3ccccc3)cc2)cc1	-0.04	-2	-1	-5	46*	-52
COc1ccc(C(C)C)cc1S(=O)(=O)N1CCN(c2ccccc2)CC1	.	6	9	-7	.	.
O=C(Cc1ccc(Br)cc1)Nc1cccc(-c2cn3c(n2)SCC3)c1	.	-26	-2	-8	.	.
CCCCSc1nnc(CSc2ncccn2)n1C	.	-7	-2	-8	.	.
O=C1C=CC2C(c3ccc4c(c3)OCO4)CC1N2Cc1ccccc1 (stereo not drawn)	-1.3	0	-9	-1	50*	-33
CC1(CCl)N([O-])C2=C(CCCC2)[N+]1=O (stereo not drawn)	.	0	-26	-9	.	.
COC(=O)c1c(NC(=O)c2nc3ccccc3s2)sc2c1CCN(C(C)=O)C2	-0.39	-28	-40	-7	-1	-30
Cc1nn(-c2c(Cl)cc(Cl)cc2Cl)c(=O)c2ccccc12	-1.1	-15	-1	-6	49*	-6
COc1ccc2nc(C)cc(SCC(=O)N/N=C/c3c(OC)ccc4ccccc34)c2c1	-0.87	42*	0	5	2	-16
O=C(COc1cccc(Br)c1)NN=C1c2ccccc2-c2ccccc21	-0.4	68*	-4	-5	-1	-44
SMILES	sdo1 growth	NCF1 inh	Tb hexokinase	RBBP9 inh	Yeast lifespan up	BB579 growth dn
O=C(c1cc2c(s1)CCCCC2)N1CCN(c2ncccn2)CC1	-1.2	-5	2	-7	-8	-35
COCCn1c(C)nnc1SCC(=O)Nc1ccccc1[N+](=O)[O-]	.	-5	2	3	.	.
C(=N\n1cnnc1)/c1ccc(N2CCOCC2)s1	0.72	43*	-16	-2	-5	3
Cn1nc(-c2ccccc2)c(CSc2ccccc2)c1Cl	-0.54	139*	3	-11	-7	0
CS(=O)(=O)c1nc(-c2cccs2)cc(C(F)(F)F)n1	-1.4	-11	-57	-1	52*	-26
COc1ccc2c(c1)C(=NNC(=O)c1ccccn1)c1cc(OC)ccc1-2	-0.4	49*	-40	-4	-2	-9
N#Cc1c(-c2cccnc2)c2c([nH]c1=S)CCCC2	0	33*	3	-1	-19	-45
COC(=O)c1cc(=O)n(Cc2cccs2)c(=Nc2ccc(F)cc2)s1	.	-1	-6	2	.	.
CC/C(=C(\c1ccc(O)cc1)c1ccc(OCCN(C)C)cc1)c1ccccc1	.	25	.	4	.	.
CN1c2ccccc2N(C)C1(C)c1ccccc1	0	70*	-3	-6	4	-51
Nc1nc(CCl)nc(Nc2cccc3ccccc23)n1	.	-8	-5	-2	.	.
CC1(C)CC(=O)C(C(C2=C(O)CC(C)(C)CC2=O)c2cccs2)C(=O)C1 (stereo not drawn)	0.16	-5	2	0	32	-34
Cc1cc(NC(=O)c2cccc(F)c2)ncc1NC(=O)c1ccco1	1.2	-6	-7	-5	31*	-9
CN(C)N1C(=O)CC(N2CCCCC2)C1=O (stereo not drawn)	.	-13	-1	-3	.	.
COCCOn1c(SCCOC)nc2ccccc2c1=O	.	-2	-1	-7	.	.
CCCCCCCCCCn1c2c(c(=N)c3c1CCC3)CCC2	-2.3	9	16	-3	-29	99*
Cc1noc2ncnc(Sc3ccccc3Cl)c12	-0.16	-1	-9	-6	-1	61*
O=C(CN1CCC(NC(=O)c2ccc(F)cc2)CC1)NCc1ccccc1F	-0.44	50*	6	-6	-10	-32
CCOC(=O)CNc1nc(Cl)nc(NC(C)(C)C)n1	.	-1	2	-9	.	.
COc1ccccc1NC(=O)c1c(NC(=O)CCC(=O)O)sc2c1CCCCC2	.	-13	-9	-4	.	.
CN1CCNC(=O)C1CC(=O)NCCc1ccccc1F (stereo not drawn)	.	0	-2	2	.	.
Cc1ccc(S(=O)(=O)Nc2ccccc2C=Nc2cccc(C)c2C)cc1	-0.37	-9	-1	-11	11	-41
O=C1OC(c2ccccc2)=NC12CC2c1ccc(Cl)cc1 (stereo not drawn)	-0.83	-11	-11	-6	30*	1
N#CC(C#N)=C1C=C2C=C(N3CCCCC3)CCC2CC1 (stereo not drawn)	-1.6	113*	1	-1	1	-25
